Source: ChEMBL document CHEMBL4480426, “Novel multi-target directed ligands based on annelated xanthine scaffold with aromatic substituents acting on adenosine receptor and monoamine oxidase B. Synthesis, in vitro and in silico studies” (Bioorg Med Chem, 2019)

Experiments:
[1] = biological target: T1, Adenosine receptor A2b (Homo sapiens, UniProt P29275); assay: Displacement of [3H]PSB603 from recombinant human adenosine A2b receptor expressed in HEK293 cells; type: cell-based
T1 sequence (P29275 whole entry): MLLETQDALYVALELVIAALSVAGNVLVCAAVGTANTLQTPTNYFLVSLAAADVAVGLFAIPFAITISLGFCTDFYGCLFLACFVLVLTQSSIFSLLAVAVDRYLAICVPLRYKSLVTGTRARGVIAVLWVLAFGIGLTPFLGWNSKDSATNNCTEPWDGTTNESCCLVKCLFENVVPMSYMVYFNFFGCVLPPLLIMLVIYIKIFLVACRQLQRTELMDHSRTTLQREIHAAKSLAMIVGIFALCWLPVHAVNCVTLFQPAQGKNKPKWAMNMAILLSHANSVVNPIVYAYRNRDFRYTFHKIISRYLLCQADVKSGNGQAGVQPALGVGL

[2] = biological target: T2, Amine oxidase [flavin-containing] A (Homo sapiens, UniProt P21397); assay: Inhibition of recombinant human MAOA expressed in baculovirus infected BTI insect cells using p-tyramine as substrate preincubated for 30 mins followed by substrate addition and measured over 45 mins by horseradish peroxidase-Amplex Red-coupled fluorometric assay
T2 sequence (P21397 whole entry): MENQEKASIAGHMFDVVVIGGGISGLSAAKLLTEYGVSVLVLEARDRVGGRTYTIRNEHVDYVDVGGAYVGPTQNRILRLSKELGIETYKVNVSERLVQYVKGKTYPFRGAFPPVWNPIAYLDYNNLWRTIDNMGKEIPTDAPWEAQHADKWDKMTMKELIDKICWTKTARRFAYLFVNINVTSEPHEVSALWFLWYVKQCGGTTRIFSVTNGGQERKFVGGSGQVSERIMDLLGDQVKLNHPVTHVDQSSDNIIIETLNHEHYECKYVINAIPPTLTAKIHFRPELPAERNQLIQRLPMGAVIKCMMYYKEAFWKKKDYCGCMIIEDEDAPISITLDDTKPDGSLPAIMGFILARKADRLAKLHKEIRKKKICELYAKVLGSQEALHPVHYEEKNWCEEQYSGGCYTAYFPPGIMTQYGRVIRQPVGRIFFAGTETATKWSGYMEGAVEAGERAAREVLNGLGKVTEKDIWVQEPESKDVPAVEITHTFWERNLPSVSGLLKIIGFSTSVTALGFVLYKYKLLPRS
Procedure, shortened: (§1)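 Human recombinant MAO-A or MAO-B enzyme. Activity detected fluorometrically with the Amplex Red monoamine oxidase assay.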

[3] = biological target: T3, Adenosine receptor A1 (Homo sapiens, UniProt P30542); assay: Displacement of [3H]CCPA from recombinant human adenosine A1 receptor expressed in CHO cells; type: cell-based
T3 sequence (P30542 whole entry): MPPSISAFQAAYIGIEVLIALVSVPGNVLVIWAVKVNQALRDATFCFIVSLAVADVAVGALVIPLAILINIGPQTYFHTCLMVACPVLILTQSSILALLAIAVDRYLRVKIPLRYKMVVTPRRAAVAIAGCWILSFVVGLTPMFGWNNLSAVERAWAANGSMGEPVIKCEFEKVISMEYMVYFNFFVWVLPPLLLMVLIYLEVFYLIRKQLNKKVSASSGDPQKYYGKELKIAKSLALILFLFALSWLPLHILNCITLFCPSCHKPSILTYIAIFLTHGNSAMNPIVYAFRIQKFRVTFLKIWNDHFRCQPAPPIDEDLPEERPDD

[4] = biological target: T4, Amine oxidase [flavin-containing] B (Homo sapiens, UniProt P27338); assay: Inhibition of recombinant human MAOB expressed in baculovirus infected BTI insect cells at 1 to 100 uM using p-tyramine as substrate preincubated for 30 mins followed by substrate addition and measured over 45 mins by horseradish peroxidase-Amplex Red-coupled fluorometric assay relative to control; conditions: 0.75 h; procedure, shortened: as §1
T4 sequence (P27338 whole entry): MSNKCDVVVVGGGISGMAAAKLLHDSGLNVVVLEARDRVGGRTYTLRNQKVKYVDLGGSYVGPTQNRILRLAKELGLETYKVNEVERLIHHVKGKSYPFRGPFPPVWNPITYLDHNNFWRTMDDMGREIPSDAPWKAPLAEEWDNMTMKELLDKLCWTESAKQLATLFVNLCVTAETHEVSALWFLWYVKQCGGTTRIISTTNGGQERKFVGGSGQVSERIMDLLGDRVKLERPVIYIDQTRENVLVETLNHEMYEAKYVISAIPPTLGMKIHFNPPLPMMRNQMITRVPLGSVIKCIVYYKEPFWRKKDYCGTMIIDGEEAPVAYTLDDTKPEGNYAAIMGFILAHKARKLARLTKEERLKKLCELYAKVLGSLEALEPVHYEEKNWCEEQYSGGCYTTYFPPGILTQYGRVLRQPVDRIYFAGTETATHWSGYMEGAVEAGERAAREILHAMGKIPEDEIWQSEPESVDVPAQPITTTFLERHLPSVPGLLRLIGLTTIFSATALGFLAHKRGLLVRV

[5] = biological target: T4, Amine oxidase [flavin-containing] B; assay: Inhibition of recombinant human MAOB expressed in baculovirus infected BTI insect cells using p-tyramine as substrate preincubated for 30 mins followed by substrate addition and measured over 45 mins by horseradish peroxidase-Amplex Red-coupled fluorometric assay; procedure, shortened: as §1
[6] = biological target: T2, Amine oxidase [flavin-containing] A; assay: Inhibition of recombinant human MAOA expressed in baculovirus infected BTI insect cells at 1 to 100 uM using p-tyramine as substrate preincubated for 30 mins followed by substrate addition and measured over 45 mins by horseradish peroxidase-Amplex Red-coupled fluorometric assay relative to control; conditions: 0.75 h; procedure, shortened: as §1
[7] = biological target: T5, Adenosine receptor A3 (Homo sapiens) (UniProt P0DMS8); assay: Displacement of [3H]PSB11 from recombinant human adenosine A3 receptor expressed in CHO cells at 1 uM relative to control; type: cell-based
T5 sequence (whole entry): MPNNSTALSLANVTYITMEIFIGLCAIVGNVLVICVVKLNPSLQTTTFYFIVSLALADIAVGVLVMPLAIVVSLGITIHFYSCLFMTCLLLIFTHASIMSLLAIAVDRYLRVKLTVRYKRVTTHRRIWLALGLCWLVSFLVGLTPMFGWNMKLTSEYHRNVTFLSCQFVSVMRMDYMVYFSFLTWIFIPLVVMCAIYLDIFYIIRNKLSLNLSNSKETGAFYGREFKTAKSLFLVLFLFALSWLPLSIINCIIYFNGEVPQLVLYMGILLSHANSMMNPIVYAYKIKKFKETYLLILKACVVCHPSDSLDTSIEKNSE
Procedure, shortened: (§2)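 Purchased membranes of CHO cells expressing human A1 ([3H]CCPA) or human A3 ([3H]PSB-11). A single high compound concentration is screened first; for potent compounds, full inhibition curves spanning 3 orders of magnitude. At least three independent experiments.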

[8] = biological target: T6, Adenosine receptor A3 (Homo sapiens, UniProt P0DMS8); assay: Displacement of [3H]PSB11 from recombinant human adenosine A3 receptor expressed in CHO cells; type: cell-based
T6 sequence (P0DMS8 whole entry): T5 sequence (whole entry)

[9] = biological target: T7, Adenosine receptor A2a (Homo sapiens, UniProt P29274); assay: Displacement of [3H]MSX2 from recombinant human adenosine A2a receptor expressed in HEK293 cells; type: cell-based
[10] = biological target: T8, Adenosine receptor A2b (Homo sapiens) (UniProt P29275); assay: Displacement of [3H]PSB603 from recombinant human adenosine A2b receptor expressed in HEK293 cells at 1 uM relative to control; type: cell-based
T8 sequence (whole entry): T1 sequence (P29275 whole entry)
Procedure, shortened: (§3)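 Purchased membranes of HEK cells expressing human A2A ([3H]MSX-2) or human A2B ([3H]PSB-603). A single high compound concentration is screened first; for potent compounds, full inhibition curves spanning 3 orders of magnitude. At least three independent experiments.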

[11] = biological target: T9, Adenosine receptor A1 (Rattus norvegicus, UniProt P25099); assay: Displacement of [3H]CCPA from adenosine A1 receptor in rat brain cortical membranes; type: cell membranes
T9 sequence (P25099 whole entry): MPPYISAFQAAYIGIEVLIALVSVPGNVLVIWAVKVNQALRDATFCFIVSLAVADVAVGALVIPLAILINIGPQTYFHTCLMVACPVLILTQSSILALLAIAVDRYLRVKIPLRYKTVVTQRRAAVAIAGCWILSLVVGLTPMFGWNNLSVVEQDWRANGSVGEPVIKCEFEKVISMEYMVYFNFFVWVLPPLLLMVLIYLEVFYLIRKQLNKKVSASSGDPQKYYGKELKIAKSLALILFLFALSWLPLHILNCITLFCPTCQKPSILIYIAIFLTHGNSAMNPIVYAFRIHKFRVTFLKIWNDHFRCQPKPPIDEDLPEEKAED

[12] = biological target: T7, Adenosine receptor A2a; assay: Displacement of [3H]MSX2 from recombinant human adenosine A2a receptor expressed in HEK293 cells at 1 uM relative to control; type: cell-based; procedure, shortened: as §3
[13] = biological target: T10, Adenosine receptor A1 (Homo sapiens) (UniProt P30542); assay: Displacement of [3H]CCPA from recombinant human adenosine A1 receptor expressed in CHO cells at 1 uM relative to control; type: cell-based; procedure, shortened: as §2
T10 sequence (whole entry): T3 sequence (P30542 whole entry)

[14] = Antioxidant activity assessed as increase in total ferric ion reducing activity at 1000 uM using FeCl3.6H2O and TPTZ incubated for 10 mins under dark condition by FRAP assay relative to control; type: functional; parameters: scale not given: the % may be the effect or the level left
Procedure, shortened: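 FRAP reagent made by mixing 10 parts 300 mM acetate buffer pH 3.6, 1 part 10 mM TPTZ in 40 mM HCl and 1 part 20 mM FeCl3·6H2O. Reagent mixed with compound solution, 10 min at room temperature in the dark. Ferrous-TPTZ complex read at 593 nm. Result is absorbance increase versus solvent sample. FeSO4·7H2O standard curve, 37.5–1200 μM.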

T7 sequence (P29274 whole entry): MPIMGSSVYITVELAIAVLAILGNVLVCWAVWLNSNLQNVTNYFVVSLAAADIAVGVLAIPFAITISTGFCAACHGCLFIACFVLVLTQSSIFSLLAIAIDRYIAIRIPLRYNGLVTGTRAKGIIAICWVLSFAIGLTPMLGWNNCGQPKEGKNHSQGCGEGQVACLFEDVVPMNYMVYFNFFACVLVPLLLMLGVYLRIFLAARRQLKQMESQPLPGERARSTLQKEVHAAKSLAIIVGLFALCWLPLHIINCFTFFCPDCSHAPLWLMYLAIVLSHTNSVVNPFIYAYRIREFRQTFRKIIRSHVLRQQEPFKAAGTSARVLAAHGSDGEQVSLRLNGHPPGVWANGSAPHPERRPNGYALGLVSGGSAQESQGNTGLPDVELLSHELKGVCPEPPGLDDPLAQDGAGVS

SMILES	Ki [1] [µM]	IC50 [2] [µM]	Ki [3] [µM]	inhibition (INH) [4] [%]	IC50 [5] [µM]	inhibition (INH) [6] [%]	inhibition [7] [%]	Ki [8] [µM]	Ki [9] [µM]	inhibition [10] [%]	Ki [11] [µM]	inhibition [12] [%]	inhibition [13] [%]	Activity [14] [%]
Cn1c(=O)c2c(nc3n2CCN3Cc2cccc(Br)c2)n(C)c1=O	> 1	> 1	0.396	39	> 1	11	22	> 1	0.369	30				
Cn1c(=O)c2c(nc3n2CCCN3Cc2cc(F)c(F)c(F)c2)n(C)c1=O	> 1			24	> 1			> 1	> 1		> 1			
Cn1c(=O)c2c(nc3n2CCCN3CCc2ccncc2)n(C)c1=O	> 1			4	> 1			> 1	> 1		> 1			
Cn1c(=O)c2c(nc3n2CCN3Cc2ccc(Cl)c(Cl)c2)n(C)c1=O	> 1	> 1	> 1		0.515	-2	11	> 1	> 1	22		29	1	
Cn1c(=O)c2c(nc3n2CCCN3Cc2cccs2)n(C)c1=O	> 1			20	> 1			> 1	2.02		2.65			
Cn1c(=O)c2c(nc3n2CCCN3CCc2cccnc2)n(C)c1=O	> 1			1	> 1			> 1	3.04		> 1			
O=C1O[C@H]([C@@H](O)CO)C(O)=C1O														100
COc1ccccc1CN1CCn2c1nc1c2c(=O)n(C)c(=O)n1C	> 1	> 1	> 1		111	7	15	> 1	0.784	3			30	
Cc1ccccc1CN1CCCn2c1nc1c2c(=O)n(C)c(=O)n1C	> 1			40	> 1			> 1	1.02		1.41			
Cn1c(=O)c2c(nc3n2CCCCN3Cc2ccccc2Br)n(C)c1=O	> 1	> 1	> 1		0.275	3	42	> 1	0.767	43			21	
Cn1c(=O)c2c(nc3n2CCCCN3Cc2ccccc2F)n(C)c1=O	> 1	> 1	> 1	39	> 1	14	11	> 1	1.08	40			11	
Cn1c(=O)c2c(nc3n2CCN3Cc2ccc(F)c(Br)c2)n(C)c1=O	> 1	> 1	> 1		0.177	6	1	> 1	> 1	2		30	6	
Cn1c(=O)c2c(nc3n2CCCCN3Cc2ccc(Cl)cc2)n(C)c1=O	> 1	> 1	> 1		0.364	6	10	> 1	> 1	13			13	
Cn1c(=O)c2c(nc3n2CCN3Cc2ccc(Cl)cc2)n(C)c1=O	> 1	> 1	> 1	42	> 1	16	30	> 1	> 1	21		42	23	
Cn1c(=O)c2c(nc3n2CCCCN3Cc2ccc(Cl)cc2Cl)n(C)c1=O	> 1	> 1	> 1		0.282	-2	31	> 1	1.58	5			16	
